Results filed as inconclusive are left out.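 Rule for the calls, unless noted: active = RAM network inhibition above 8.4% in each of two replicates, 3 SD over the compound average; inconclusive = above 8.4% inhibition in only one replicate; inactive = 8.4% inhibition or less in each replicate.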
Experiments:
[1] = OD615 S. cerevisiae growth inhibition, permissive medium, pilot counter-assay, permissive growth control for S. cerevisiae lifespan shortening project (AID 705;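 active = growth inhibition above 25% in both replicates, a cutoff set 3 SD above the mean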); settings: OD615, 24 h, at 10 µM, hits give high values
In short: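 assay system = Saccharomyces cerevisiae strain carrying genetically modified DeaD replicative-lifespan system | technique = absorbance (optical density) at 615 nm | buffer or medium = permissive raffinose/galactose medium | timing = cells pre-grown 4 h, then 24 h compound exposure, 30 °C humidified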

[2] = Restrictive medium S. cerevisiae growth inhibition, OD615, pilot screen of yeast lifespan reduction project, restrictive growth control (AID 706;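 active = growth inhibition above a set limit, 3 SD over mean compound inhibition, in both replicates, cut at about 43% in these data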;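 note: modified DeaD lifespan yeast strain shifted to restrictive glucose medium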); settings: OD615, 48 h, at 10 µM, hits give high values
In short: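 System: modified S. cerevisiae. Buffer or medium: CSMM-D glucose medium. Incubation: 4 h pre-growth plus 48 h compound exposure, 30 °C. Detection: absorbance (optical density) measured at 615 nm.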

[3] = viability gain of MRP-1-high H69AR cells under doxorubicin, pilot screen, MRP-1 activator project, CellTiter-Glo, duplicate (AID 807;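 active = viability increase at or above a cutoff of the median across tested compounds plus 3 SD, cut at about 8.5% in these data, passing the limit was not always enough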;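 note: compound pretreatment 18-22 h then 72 h combined with doxorubicin; 0% = doxorubicin alone and 100% = vehicle without doxorubicin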); settings: H69AR viability with doxorubicin, CellTiter-Glo luminescence; at 10 µM; hits give high values
[4] = growth suppression of beta-catenin knockout HCT116, pilot screen, human colon tumor cells (AID 823;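 active = cell viability at or below a set limit in both duplicate runs, the limit being the all-compound median minus 4 SD, cut at about 23% in these data, passing the limit was not always enough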;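 note: 0% = wells killed by 20 µM Hyamine and 100% = untreated DMSO cell wells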); settings: CellTiter-Glo, 60 h, at 10 µM, hits give low values
[5] = growth suppression of PTEN-deleted HCT116, pilot screen, cell-based, HCT116 clonal line, CellTiter-Glo (AID 824;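 active = viability at or below 27.92% in each of two runs, the all-compound median minus 4 SD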;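 note: 0% = 20 µM Hyamine control and 100% = vehicle cell control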); settings: 60 h, at 10 µM, hits give low values
[6] = inhibitors of the yeast RAM network, pilot screen, dse1pr::URA3 reporter, 5-FOA selection (AID 869;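 active = inhibition over a set limit, the all-compound mean plus 3 SD, in both replicate runs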;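 note: 0% = DMSO wells with no growth and 100% = 10 µM 1-NA-PP1 with full growth; RAM network block rescues cells from 5-FOA so hits raise OD615 growth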); settings: S. cerevisiae dse1pr::URA3 5-FOA growth, OD615, 2 d; at 10 µM; hits give high values; strain carries analog-sensitive mutant Cbk1 kinase
[7] = RAM signaling pathway blockade in yeast – S. cerevisiae, Pdr1DBD-CYC8 efflux-inhibited sensitized strain, primary screen (AID 1298);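 note: 0% = DMSO untreated cells without growth and 100% = 10 µM 1-NA-PP1 full growth; higher means more yeast growth rescued from 5-FOA killing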; settings: S. cerevisiae cbk1-as DSE1-URA3 strain, 5-FOA growth OD615, 2 d; at 50 µM; hits give high values

COc1ccc(C2CC(c3ccc(F)cc3)Nc3nc(N)nn32)cc1 (configuration not stated)
inactive: growth inhibition [1] -3.94% | growth inhibition [2] 11.2% | viability increase [3] 0.02% | viability [4] 98.1% | viability [5] 94.4% | inhibition [6] 1% | RAM network inhibition [7] 6.59%

Cn1c(Cn2c(=O)sc3ccccc32)nnc1SCC(=O)NCc1ccc2c(c1)OCO2
inactive: growth inhibition [1] -5.55% | growth inhibition [2] -2.44% | viability increase [3] 0.11% | viability [4] 103% | viability [5] 101% | inhibition [6] 1.07% | RAM network inhibition [7] 4.41%

CCNc1nc(C)cc(COC)c1C#N
inactive: growth inhibition [1] -6.41% | growth inhibition [2] -0.29% | viability increase [3] -0.27% | viability [4] 97.7% | viability [5] 102% | inhibition [6] 1.4% | RAM network inhibition [7] -0.06%

CC(=O)c1ccc(OCC(O)CN2CCN(Cc3ccccc3)CC2)cc1 (configuration not stated)
inactive: growth inhibition [1] -6.49% | growth inhibition [2] 4.36% | viability increase [3] -1.36% | viability [4] 101% | viability [5] 92.1% | inhibition [6] -0.305% | RAM network inhibition [7] 0.94%

Cc1ccc2c(c1)-c1c(cnn1CC(=O)N1CCCN(Cc3ccccc3F)C1)CO2
inactive: growth inhibition [1] -0.225% | growth inhibition [2] -1.89% | viability increase [3] -2.83% | viability [4] 88.9% | viability [5] 93.1% | inhibition [6] 1% | RAM network inhibition [7] 1.9%

Cc1ccc2oc3c(c(=O)c2c1)C(c1cccc(O)c1)N(c1ccccn1)C3=O (configuration not stated)
inactive: growth inhibition [1] -2.51% | growth inhibition [2] -0.22% | viability increase [3] -2.59% | viability [4] 79.4% | viability [5] 68.2% | inhibition [6] 1.81% | RAM network inhibition [7] 4.84%

Cc1nc2ccccc2c2oc(C(=O)N3CCc4ccccc43)cc12
inactive: growth inhibition [1] -11.5% | growth inhibition [2] -16.6% | viability increase [3] -0.71% | viability [4] 95.5% | viability [5] 89.1% | inhibition [6] 0.625% | RAM network inhibition [7] -0.73%

CC1CCCCN1CCn1cnc2c([nH]c3ccccc32)c1=O (configuration not stated)
inactive: growth inhibition [1] -2.21% | growth inhibition [2] 5.29% | viability increase [3] -4.17% | viability [4] 88.1% | viability [5] 87.4% | inhibition [6] -0.135% | RAM network inhibition [7] 4.11%

CCCCc1ccc(NC(=O)OC)cc1
inactive: growth inhibition [1] 1.49% | growth inhibition [2] 10.8% | viability increase [3] 3.48% | viability [4] 104% | viability [5] 90.6% | inhibition [6] 2.21% | RAM network inhibition [7] -2%

COc1ccc(C2CC(C(F)(F)F)n3nc(C(=O)O)c(Cl)c3N2)cc1OC (configuration not stated)
inactive: growth inhibition [1] -2.51% | growth inhibition [2] -1.92% | viability increase [3] 0.25% | viability [4] 105% | viability [5] 97.6% | inhibition [6] 0.77% | RAM network inhibition [7] 2.86%

Cc1cccc(NC(=O)C2C(C(=O)O)C3C=CC2C32CC2)c1C (configuration not stated)
inactive: growth inhibition [1] -2.43% | growth inhibition [2] -9.19% | viability increase [3] -1.67% | viability [4] 95.2% | viability [5] 93.5% | inhibition [6] 1.42% | RAM network inhibition [7] -0.78%

COc1ccc(-c2cn3c(C)c(C(=O)NCc4ccc5c(c4)OCO5)sc3n2)cc1
inactive: growth inhibition [1] -4.21% | growth inhibition [2] 7.5% | viability increase [3] -3.02% | viability [4] 99.8% | viability [5] 100% | inhibition [6] 3.06% | RAM network inhibition [7] 3.34%

CCOC(=O)c1sc(NC(C)=O)cc1C
inactive: growth inhibition [1] -1.26% | growth inhibition [2] 4.88% | viability increase [3] 0.69% | viability [4] 115% | viability [5] 96% | inhibition [6] 0.47% | RAM network inhibition [7] 1.02%

CCOC(=O)c1cnc2c(C#N)c(C)nn2c1-c1ccccc1
inactive: growth inhibition [1] -5.3% | growth inhibition [2] 0.945% | viability increase [3] -0.99% | viability [4] 94% | viability [5] 92.7% | inhibition [6] 1.69% | RAM network inhibition [7] 3.66%

COc1ccc(S(=O)(=O)Cc2ccc(C(=O)N3CCCC3)o2)cc1
inactive: growth inhibition [1] 5.75% | growth inhibition [2] -2.15% | viability increase [3] -1.61% | viability [4] 96.7% | viability [5] 91% | inhibition [6] 1.11% | RAM network inhibition [7] 4.21%

O=C1CC(c2ccccc2)C(C(=O)O)N1 (configuration not stated)
inactive: growth inhibition [1] -0.84% | growth inhibition [2] -18.1% | viability increase [3] 1.77% | viability [4] 99.2% | viability [5] 102% | inhibition [6] 2.74% | RAM network inhibition [7] 0.37%

Cc1cc(C(C)(C)C)oc1C(=O)Nc1ccc(CC(=O)O)cc1
inactive: growth inhibition [1] -5.71% | growth inhibition [2] 6.31% | viability increase [3] 1.52% | viability [4] 100% | viability [5] 98.9% | inhibition [6] 1.31% | RAM network inhibition [7] 3.99%

CCOC(=O)N1CCN(C(=O)c2oc3ccc(S(=O)(=O)N4CCCCCC4)cc3c2C)CC1
inactive: growth inhibition [1] -9.38% | growth inhibition [2] -0.595% | viability increase [3] -4.29% | viability [4] 59.3% | viability [5] 71.1% | inhibition [6] -0.805% | RAM network inhibition [7] 1.63%

Cn1c(=O)oc2cc(S(=O)(=O)N3CCC(C(=O)N4CC=C(c5ccccc5)CC4)CC3)ccc21
inactive: growth inhibition [1] -0.22% | growth inhibition [2] 4.63% | viability increase [3] 0.15% | viability [4] 98.9% | viability [5] 94.8% | inhibition [6] 0.01% | RAM network inhibition [7] 6.76%

Cc1cc(C)n(C(=O)CCCC(=O)n2nc(C)cc2C)n1
inactive: growth inhibition [1] -10.5% | growth inhibition [2] -10.9% | viability increase [3] -1.19% | viability [4] 105% | viability [5] 97.4% | inhibition [6] 1.19% | RAM network inhibition [7] 2.92%

COc1ccc(C2C(C(=O)Nc3cc(C)on3)c3ccccc3C(=O)N2C)cc1OC (configuration not stated)
inactive: growth inhibition [1] -4.48% | growth inhibition [2] 2.73% | viability increase [3] 0.61% | viability [4] 102% | viability [5] 99.4% | inhibition [6] 1.24% | RAM network inhibition [7] 4.64%

O=C1C2=C(SCCS2)C(=O)N1CCCO
inactive: growth inhibition [1] -1.38% | growth inhibition [2] -3.45% | viability increase [3] 0.11% | viability [4] 98.9% | viability [5] 97.9% | inhibition [6] -0.095% | RAM network inhibition [7] 3.67%

CC(C)NC(=O)CCCc1ccccc1
inactive: growth inhibition [1] -8% | growth inhibition [2] -14.1% | viability increase [3] -1.04% | viability [4] 92.1% | viability [5] 91.1% | inhibition [6] 1.2% | RAM network inhibition [7] -0.58%

COc1c2c(nc3ccccc13)OC(C(C)(O)COC(C)=O)C2 (configuration not stated)
inactive: growth inhibition [1] -2.59% | growth inhibition [2] 5.38% | viability increase [3] -1.44% | viability [4] 98.6% | viability [5] 95.7% | inhibition [6] 0.275% | RAM network inhibition [7] 1.41%

Cc1nc2ccc3nc(NC(=O)C4COc5ccccc5O4)sc3c2s1 (configuration not stated)
inactive: growth inhibition [1] -10.6% | growth inhibition [2] 0.74% | viability increase [3] -4.93% | viability [4] 86.8% | viability [5] 80.6% | inhibition [6] 1.55% | RAM network inhibition [7] -0.06%

CN(Cc1ccccc1)C(=O)CCn1c(=O)oc2ccccc21
inactive: growth inhibition [1] 2.31% | growth inhibition [2] -0.265% | viability increase [3] -1.33% | viability [4] 101% | viability [5] 99.2% | inhibition [6] 1.41% | RAM network inhibition [7] 1.99%

COc1ccc(OC)c(S(=O)(=O)NCc2cn3c(C)csc3n2)c1
inactive: growth inhibition [1] -10.1% | growth inhibition [2] 5.41% | viability increase [3] -1.77% | viability [4] 103% | viability [5] 96.5% | inhibition [6] 0.045% | RAM network inhibition [7] 5.95%

Cc1ccc2oc(=O)c3cnn(CC(=O)N4CCc5ccccc5C4)c3c2c1
inactive: growth inhibition [1] -10.4% | growth inhibition [2] -4.8% | viability increase [3] -0.98% | viability [4] 93.5% | viability [5] 92.1% | inhibition [6] 1.77% | RAM network inhibition [7] 3.4%

COc1ccc(C2C=C(c3ccc(C)c(C)c3)Nc3ncnn32)c(OC)c1OC (configuration not stated)
inactive: growth inhibition [1] -5.12% | growth inhibition [2] 11.7% | viability increase [3] -4.29% | viability [4] 40.4% | viability [5] 34.3% | inhibition [6] 0.775% | RAM network inhibition [7] -1.46%

Cn1c(Cn2c(=O)sc3ccccc32)nnc1SCC(=O)N1CCOCC1
inactive: growth inhibition [1] -13.2% | growth inhibition [2] -28% | viability increase [3] -1.17% | viability [4] 103% | viability [5] 99.2% | inhibition [6] 2.92% | RAM network inhibition [7] 3.55%

CCn1c(CCCNC(=O)c2cccs2)nc2ccccc21
inactive: growth inhibition [1] -6.02% | growth inhibition [2] -11.4% | viability increase [3] -2.77% | viability [4] 104% | viability [5] 96.1% | inhibition [6] 2.48% | RAM network inhibition [7] 1.95%

CCc1nnc(NC(=O)C2CCCCC2)s1
inactive: growth inhibition [1] 5.8% | growth inhibition [2] 14.7% | viability increase [3] 1.12% | viability [4] 109% | viability [5] 106% | inhibition [6] 0.455% | RAM network inhibition [7] 1.04%

COc1ccc(Nc2nnc(Cc3ccccc3)c(=O)[nH]2)c(OC)c1
inactive: growth inhibition [1] -23.5% | growth inhibition [2] -17.1% | viability increase [3] 0.58% | viability [4] 93.5% | viability [5] 92.7% | inhibition [6] 1.52% | RAM network inhibition [7] 3.16%

COC(=O)C1CCN(C(c2ccc(OC)c(OC)c2)c2sc3nc(C)nn3c2O)CC1 (configuration not stated)
inactive: growth inhibition [1] 7.23% | growth inhibition [2] 4.6% | viability increase [3] 0.34% | viability [4] 109% | viability [5] 96.9% | inhibition [6] -1.08% | RAM network inhibition [7] 2.68%

CN(C)C(CNC(=O)c1cccs1)c1cccnc1 (configuration not stated)
inactive: growth inhibition [1] -14.2% | growth inhibition [2] -20.4% | viability increase [3] -0.5% | viability [4] 105% | viability [5] 97.4% | inhibition [6] 3.75% | RAM network inhibition [7] 0.26%

CC(C)n1c(CCCO)nc2ccccc21
inactive: growth inhibition [1] -11.3% | growth inhibition [2] -5.23% | viability increase [3] -1.64% | viability [4] 95.7% | viability [5] 88.1% | inhibition [6] 0.93% | RAM network inhibition [7] 0.19%
